Source: ChEMBL document CHEMBL1687851, “Dolabellanes with antibacterial activity from the brown alga Dilophus spiralis” (2011)
Values after ≈ are worked out from the molar mass of the structure shown.

How the values were obtained:
[1] = system: Staphylococcus aureus; assay: Antibacterial activity against 5 x 10^5 CFU/ml Staphylococcus aureus ATCC 25923 after 18 hrs by MTT assay; conditions: ATCC 25923, 18 h
[2] = system: Staphylococcus aureus; assay: Antibacterial activity against 5 x 10^5 CFU/ml epidemic methicillin-resistant Staphylococcus aureus EMRSA-15 after 18 hrs by MTT assay; type: functional; conditions: EMRSA-15, 18 h
In short: (§1)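 Strains grown on nutrient agar 24 h at 37 °C; inoculum adjusted to 0.5 McFarland in normal saline. Compounds dissolved in DMSO, diluted in Mueller-Hinton broth to a 512 μg/mL starting concentration, then two-fold serially diluted in MHB supplemented with Mg2+ (10 mg/L) and Ca2+ (20 mg/L). Incubated 18 h at 37 °C; MIC read as lowest concentration with no visible growth, confirmed by MTT (20 min, 37 °C). Triplicates.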

[3] = system: Staphylococcus aureus; assay: Antibacterial activity against 5 x 10^5 CFU/ml multi-drug-resistant Staphylococcus aureus SA1199B expressing NorA quinolone efflux protein after 18 hrs by MTT assay; type: functional
In short: as §1

[4] = system: Staphylococcus aureus; assay: Antibacterial activity against 5 x 10^5 CFU/ml multi-drug-resistant Staphylococcus aureus XU212 expressing TetK tetracycline efflux protein after 18 hrs by MTT assay; type: functional; conditions: XU212, 18 h
In short: as §1

[5] = system: Staphylococcus aureus; assay: Antibacterial activity against 5 x 10^5 CFU/ml epidemic methicillin-resistant Staphylococcus aureus EMRSA-16 after 18 hrs by MTT assay; type: functional; conditions: EMRSA-16, 18 h
In short: as §1

[6] = system: Staphylococcus aureus; assay: Antibacterial activity against 5 x 10^5 CFU/ml macrolide-resistant Staphylococcus aureus RN4220 expressing MsrA macrolide efflux protein after 18 hrs by MTT assay; type: functional; conditions: RN4220, 18 h
In short: as §1

Row | SMILES | MIC [1] [µg/mL] | MIC [2] [µg/mL] | MIC [3] [µg/mL] | MIC [4] [µg/mL] | MIC [5] [µg/mL] | MIC [6] [µg/mL]
1 | C=C(C)[C@H]1CC(=O)[C@]2(C)C/C=C(\C)CC/C=C(\C)CC[C@@H]12 | > 128 | > 128 | 128 (≈ 447 µM) | > 128 | 16 (≈ 55.9 µM) | > 128
2 | C=C(C)[C@H]1CC(=O)[C@]2(C)C/C=C(/C)CC/C=C(\C)CC[C@@H]12 | > 128 | > 128 | > 128 | > 128 | > 128 | > 128
3 | C=C(C)[C@@H]1CC(=O)[C@]2(C)C/C=C(\C)CC/C=C(\C)CC[C@@H]12 | > 128 | > 128 | > 128 | > 128 | > 128 | > 128
4 | C=C(C)[C@H]1CC[C@]2(C)C/C=C(\C)CC/C=C(\C)CC[C@@H]12 | 64 (≈ 235 µM) | 128 (≈ 470 µM) | 128 (≈ 470 µM) | 128 (≈ 470 µM) | 16 (≈ 58.7 µM) | 128 (≈ 470 µM)
5 | C=C(C)[C@H]1C[C@H](O)[C@]2(C)C/C=C(\C)CC/C=C(\C)CC[C@@H]12 | 128 (≈ 444 µM) | 64 (≈ 222 µM) | 32 (≈ 111 µM) | 64 (≈ 222 µM) | 8 (≈ 27.7 µM) | 64 (≈ 222 µM)
6 | C=C(C)[C@H]1C[C@H](OC(C)=O)[C@]2(C)C/C=C(\C)CC/C=C(\C)CC[C@@H]12 | > 128 | > 128 | > 128 | > 128 | > 128 | > 128
7 | C=C(C)[C@H]1CC(=O)[C@]2(C)C[C@@H]3O[C@@]3(C)CC/C=C(\C)CC[C@@H]12 | > 128 | > 128 | > 128 | > 128 | > 128 | 128 (≈ 423 µM)
8 | C=C(C)[C@H]1CC[C@]2(C)C[C@@H]3O[C@@]3(C)CC/C=C(\C)CC[C@@H]12 | > 128 | > 128 | > 128 | > 128 | 32 (≈ 111 µM) | > 128
9 | C=C(C)[C@H]1C[C@H](OC(C)=O)[C@]2(C)C[C@@H]3O[C@@]3(C)CC/C=C(\C)CC[C@@H]12 | 32 (≈ 92.3 µM) | 128 (≈ 369 µM) | 64 (≈ 185 µM) | 128 (≈ 369 µM) | 32 (≈ 92.3 µM) | 64 (≈ 185 µM)
10 | C=C(C)[C@H]1CC(=O)[C@]2(C)C/C=C(\C)CC[C@@H]3O[C@@]3(C)CC[C@@H]12 | > 128 | > 128 | > 128 | > 128 | > 128 | > 128
11 | C=C(C)[C@H]1CC(=O)[C@]2(C)C/C=C(/C)CC[C@@H]3O[C@@]3(C)CC[C@@H]12 | > 128 | > 128 | > 128 | > 128 | > 128 | > 128
12 | C=C(C)[C@H]1CC[C@]2(C)C/C=C(\C)CC[C@@H]3O[C@@]3(C)CC[C@@H]12 | > 128 | 128 (≈ 444 µM) | > 128 | > 128 | 4 (≈ 13.9 µM) | > 128
13 | C/C1=C\C[C@@]2(C)CC[C@H](C(C)(C)O)[C@@H]2CC/C(C)=C/CC1 | 32 (≈ 110 µM) | 32 (≈ 110 µM) | 32 (≈ 110 µM) | 64 (≈ 220 µM) | 8 (≈ 27.5 µM) | 64 (≈ 220 µM)
14 | C/C1=C\C[C@@]2(C)CC[C@@](O)(C(C)C)[C@@H]2CC/C(C)=C/CC1 | 8 (≈ 27.5 µM) | 8 (≈ 27.5 µM) | 16 (≈ 55.1 µM) | 16 (≈ 55.1 µM) | 8 (≈ 27.5 µM) | 8 (≈ 27.5 µM)
15 | C=C(C)[C@@H]1CC[C@]2(C)/C=C/[C@H](C)CC/C=C(\C)CC[C@@H]12 | > 128 | > 128 | > 128 | > 128 | > 128 | > 128
16 | C/C1=C\CC[C@@H](C)/C=C/[C@@]2(C)CC[C@@H](C(C)(C)O)[C@@H]2CC1 | 64 (≈ 220 µM) | 64 (≈ 220 µM) | 64 (≈ 220 µM) | 64 (≈ 220 µM) | 16 (≈ 55.1 µM) | 64 (≈ 220 µM)
17 | CC(=O)O[C@H]1C/C(C)=C/CC[C@@H](C)/C=C/[C@@]2(C)CC[C@@H](C(C)(C)O)[C@H]12 | > 128 | > 128 | > 128 | > 128 | 64 (≈ 184 µM) | > 128
18 | C=C(C)[C@H]1C[C@@H](O)[C@]2(C)C/C=C(\C)CC/C=C(\C)CC[C@@H]12 | 4 (≈ 13.9 µM) | 2 (≈ 6.93 µM) | 2 (≈ 6.93 µM) | 4 (≈ 13.9 µM) | 2 (≈ 6.93 µM) | 4 (≈ 13.9 µM)
19 | CCn1cc(C(=O)O)c(=O)c2cc(F)c(N3CCNCC3)cc21 [NORFLOXACIN] | 0.5 (≈ 1.57 µM) | 0.5 (≈ 1.57 µM) | 32 (≈ 100 µM) | 8 (≈ 25.1 µM) | 128 (≈ 401 µM) | 0.5 (≈ 1.57 µM)
